# Compound activity from PubChem BioAssay.
# TDP2 absorb = TDP2 (human) inhibition, absorbance primary screen. O95551. recombinant TDP2, T5PNP hydrolysis, p-nitrophenol absorbance 415 nm. inhibition, % at 12.8 µM. 370,000 compounds, 0.34% hits. AID 720702;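 active means inhibition above the mean of all tested compounds plus 3 SD, set per campaign, cut at about 25% in these data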
#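 System – recombinant human TDP2 · Amount – 120 nM TDP2 per well · Buffer or medium – Mg2+-containing Tris-HCl buffer, pH 7.5 · Reagent – T5PNP substrate, 5 mM · Dosing – 12.8 µM single point, 1% DMSO · Incubation – 2 h at 37 °C · Measured by – epi absorbance · Read-out basis – percent inhibition · Benchmarks – high control without enzyme, low control DMSO plus TDP2 · Repeats – singlicate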
# MBD2 inh = blocks human MBD2 binding to methylated DNA; Q9UBB5; TR-FRET, MBD2 binding to methylated oligonucleotide; inhibition, % at 4.4 µM; 370,000 compounds, 0.31% hits; AID 686964; in the data active means inhibition above about 13%
# LEDGF integ inh = blocks HIV-1 LEDGF/p75-dependent DNA integration; inhibition, % at 3.7 µM; 370,000 compounds, 0.64% hits; AID 743269; TR-FRET IN-LEDGF/p75 DNA integration, Eu/Cy5;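 active means inhibition above the screen-wide mean plus 3 SD, cut at about 13% in these data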;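 further: signal is the Cy5 over europium emission ratio at 671 and 618 nm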
# SIAE primary = blocks human sialic acid acetylesterase; Q9HAT2; inhibition, % at 9.66 µM; 370,000 compounds, 0.69% hits; SIAE FP-Rh probe binding, fluorescence polarization;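 active means inhibition above a cutoff: mean of compounds within the control limits plus 3 SD of those, cut at about 17% in these data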
# Target sequence (Q9HAT2 whole entry, looked up): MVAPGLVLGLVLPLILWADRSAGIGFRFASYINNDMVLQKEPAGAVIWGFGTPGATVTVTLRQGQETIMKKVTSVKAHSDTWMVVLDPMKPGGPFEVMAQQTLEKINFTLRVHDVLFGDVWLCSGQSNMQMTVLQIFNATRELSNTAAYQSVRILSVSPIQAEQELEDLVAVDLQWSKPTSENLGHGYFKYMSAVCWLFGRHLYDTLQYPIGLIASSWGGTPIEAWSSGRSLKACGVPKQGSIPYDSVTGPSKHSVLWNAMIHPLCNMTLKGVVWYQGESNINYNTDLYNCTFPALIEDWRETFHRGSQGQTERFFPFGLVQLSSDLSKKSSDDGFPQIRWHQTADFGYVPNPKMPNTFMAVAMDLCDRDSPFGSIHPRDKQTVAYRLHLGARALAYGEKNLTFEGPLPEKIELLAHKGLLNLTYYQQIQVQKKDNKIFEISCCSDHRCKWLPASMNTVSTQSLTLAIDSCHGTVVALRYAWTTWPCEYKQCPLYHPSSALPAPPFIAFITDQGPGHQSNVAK
# UHRF1 binding = blocks human UHRF1 binding to methylated DNA. Q96T88. UHRF1 binding to methylated oligo, TR-FRET. inhibition, % at 4.4 µM. 370,000 compounds, 0.75% hits. AID 687016; in the data active means inhibition above about 21%;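 further: UHRF1 SRA domain binding a hemimethylated CpG hairpin DNA probe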
# PRMT1 FP inh = PRMT1 (human) inhibition, primary screen | Q99873 | recombinant PRMT1, activity-based probe fluorescence polarization | inhibition, % at 2.79 µM | 370,000 compounds, 1.3% hits | AID 652257;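 active means inhibition above about 21% made by adding two undisclosed values, limit read from the data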
# SIAE inh conf = confirmation of human SIAE inhibitors; shares compounds with SIAE primary; SIAE FP-Rh activity-based probe, fluorescence polarization; inhibition, % at 9.66 µM; 2,300 compounds, 13% hits;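 active means mean inhibition of the replicates above the hit cutoff set in the primary screen, cut at about 17% in these data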;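 further: inhibitors lower polarization as more probe stays unbound to SIAE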
# A number is an active result; . = inactive; / = no result shown. Only some compounds are listed: those with a hit (about 3.3% of all), similar ones and a draw of the others.
SMILES,TDP2 absorb,MBD2 inh,LEDGF integ inh,SIAE primary,UHRF1 binding,PRMT1 FP inh,SIAE inh conf
CC1(OC(=O)c2ccco2)C(=O)C=C2C=C(C3CC3)OC=C2C1=O (stereo not drawn),.,.,.,24,.,.,.
CCOc1ccc(N(CC(=O)Nc2c(C)n(C)n(-c3ccccc3)c2=O)S(=O)(=O)c2ccc(C(C)(C)C)cc2)cc1,.,.,.,.,.,.,/
CCC1OC(C(C)C)Cc2[nH][nH]c(=O)c21 (stereo not drawn),.,.,.,17.4,.,.,.
COc1cccc(N(CC(=O)NCCSc2ccccc2)S(C)(=O)=O)c1,.,.,.,.,.,.,/
O=C(Nc1cccc(/C=C/c2ccccn2)c1)c1ccc(-n2cncn2)c([N+](=O)[O-])c1,.,.,.,19.3,.,.,.
CCCN=C1N(CC)C[C@@H]2[C@@H]3C(=O)N(Cc4ccccc4)C(=O)[C@@H]3[C@](Cc3ccccc3)(C(=O)OC)N12,.,.,.,.,.,.,/
Nc1ccn([C@@H]2O[C@H](C(=O)N[C@H](Cc3ccccc3)C(=O)N3CCN(CCO)CC3)[C@@H](O)[C@H]2O)c(=O)n1,.,.,.,.,.,.,/
Nc1nc2c(ncn2[C@@H]2O[C@H](C(=O)NC3CCCCC3)[C@@H](O)[C@H]2O)c(=O)[nH]1,.,.,.,48.6,.,.,42.6
Cc1ccc(S(=O)(=O)N2CCCC2CNC(=O)c2ccccc2)cc1 (stereo not drawn),.,.,.,22,.,.,.
CN1CCS/C1=C/C=C1/SC(=S)N(Cc2ccccc2)C1=O,.,.,.,22,.,.,22
c1ccc(CSC2=NNC(c3ccccn3)S2)cc1 (stereo not drawn),.,.,.,.,.,.,/
Cn1cc(C(=O)N/N=C/c2c(O)ccc3ccccc23)ccc1=O,.,.,.,30.3,.,.,.
Cc1ccc(S(=O)(=O)Nc2ccc(N(C)C)cc2)cc1,.,.,.,.,.,.,/
CCOC(=O)CNC(=O)CN1C(=O)CCS(=O)(=O)c2ccccc21,.,.,.,.,.,.,/
O=C(NCCc1ccccc1)c1cc(-c2ccco2)on1,.,.,.,.,.,.,/
COc1cc(/C=c2\sc3nc(=O)c(-c4ccccc4)nn3c2=O)ccc1OCCC(C)C,.,.,.,.,.,.,/
CCOC(=O)c1ccc(NC(=S)N2CCC(O)CC2)cc1,.,.,.,.,.,.,/
Cc1ccccc1N1CCN(C2=NC(=O)/C(=C/c3cn[nH]c3-c3ccccc3)S2)CC1,.,.,.,24,.,.,.
Cc1cc2cc(CNC(=O)c3ccc(S(=O)(=O)N4CCCCC4)cc3)ccc2n1C,.,.,.,34.8,.,.,.
O=C(O)c1cccc([N+](=O)[O-])c1C(=O)Nc1ccc2ccccc2c1,.,.,.,21,.,.,.
O=C(CSc1nnc(SCc2cccc3ccccc23)s1)Nc1ccc(S(=O)(=O)Nc2nccs2)cc1,.,.,.,.,.,.,/
CC(=O)Nc1c(NC(C)(C)C)c2ccccc2oc1=O,.,.,.,20.8,.,.,.
O=c1[nH]c(=S)[nH]c2nc(-c3ccccc3)cnc12,.,.,.,.,.,.,/
Nc1cc(Cl)nc(N/N=C/c2c(O)ccc3ccccc23)n1,.,.,.,18.9,.,.,.
Cc1ccccc1-c1cc2nc(NCc3ccncc3)n(C)c(=O)c2s1,.,.,.,.,.,.,/
SMILES,TDP2 absorb,MBD2 inh,LEDGF integ inh,SIAE primary,UHRF1 binding,PRMT1 FP inh,SIAE inh conf
COCCNc1nc(-c2ccc(OC)cc2)c(-c2ccc(OC)cc2)s1,.,.,.,19,.,.,.
CCN(CC)c1ccc(NC(=O)c2cc3c(OC)cccc3[nH]2)cc1,.,.,.,25.0,.,.,.
CCN1CCN(Cc2nc3ccc([N+](=O)[O-])cc3c(=O)n2-c2ccc(OC)cc2OC)CC1,.,.,.,19,.,.,.
Oc1cccc(/C=N/N2CCCCC2)c1O,.,.,.,.,.,.,/
CSc1nnc(C)c(/C=C/NOCc2ccc(Cl)cc2)n1,.,.,.,18,.,.,.
O=C(N/N=C/c1c(O)ccc2ccccc12)c1cccnc1,.,.,.,27,.,.,.
Nc1nc(N)c2cc(Sc3ccc(Cl)cc3)ccc2n1,.,.,.,.,.,.,/
COc1ccc(S(=O)(=O)NC(C)C(=O)NCc2ccco2)cc1OC (stereo not drawn),.,.,.,.,.,.,/
O=C(OCC(=O)c1c[nH]c2ccccc12)c1cccc([N+](=O)[O-])c1,.,.,.,21.3,.,.,.
NC(=O)c1ncn([C@@H]2O[C@H](C(=O)N[C@H](Cc3c[nH]c4ccccc34)C(=O)N3CCN(C(=O)N4CCCCC4)CC3)[C@@H](O)[C@H]2O)n1,.,.,.,17.2,.,.,.
CC(=O)N1CCc2cc(C(=O)CN3CCCCC3)ccc21,.,.,.,44,.,.,.
Cc1onc(-c2ccccc2Cl)c1C(=O)Nc1ccc(N2CCOCC2)cc1,.,.,.,17.1,.,.,.
N#CC1=C(N)OC2=C(C(=O)CCC2)C1c1ccccc1 (stereo not drawn),.,.,.,.,.,.,/
CC(C)C(OC(=O)CN1C(=O)COc2ccccc21)C(=O)NC1CCCCC1 (stereo not drawn),.,.,.,18,.,.,.
N[C@H](C(=O)N[C@@H](Cc1ccccc1)C(=O)N1CCC2CCN(S(=O)(=O)c3ccccc3)CC21)c1ccccc1 (stereo partly drawn),.,.,.,.,.,.,/
O=C(COC(=O)c1cc(-c2cccs2)nc2ccccc12)NCc1ccco1,.,.,.,.,.,.,/
CC(=O)NC(=S)Nc1ccc(NC(=S)NC(=O)/C=C/c2ccco2)cc1,.,.,.,31,.,.,.
COc1ccc(S(=O)(=O)Nc2nnc(CC(C)C)s2)cc1,.,.,.,.,.,.,/
CC(=O)c1ccc(NC(=S)NCCc2ccc(S(N)(=O)=O)cc2)cc1,.,.,.,.,.,.,/
COC(=O)[C@]12C[C@H](CC(=O)NCCC(C)C)C(=O)N(Cc3ccco3)C1=C[C@H](C(C)(C)C)O[C@@H]2C,.,.,.,.,.,.,/
CCOC(=O)N1CCN(c2cc(C)c(C(C)=O)cc2F)CC1,.,.,.,.,.,.,/
O=C(CCCN1CCOCC1)c1ccc2c(c1)OCCO2,.,.,.,.,.,.,/
CCCCc1c(O)nc(SCC(=O)N2CCCCC2)n(-c2ccccc2C)c1=O,.,.,.,.,.,.,/
CC(C)CN1C(=O)C[C@]2(C(=O)N(C)c3ccc(NC(=O)C(C)(C)C)cc32)C1c1ccccc1 (stereo partly drawn),.,.,.,.,.,.,/
